Screens as filed in PubChem BioAssay.
PDI inh – blocks human protein disulfide isomerase activity; inhibition, % at 10 µM; actives 0.052% (n = 350,000); P07237; PDI insulin aggregation turbidity, A650, 90 min;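 active means mean inhibition across replicates of 30% or more, whatever share of single replicates reach that level; inconclusive means mean inhibition below 30% while every single replicate reaches 30%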
Target sequence (P07237 whole entry, looked up): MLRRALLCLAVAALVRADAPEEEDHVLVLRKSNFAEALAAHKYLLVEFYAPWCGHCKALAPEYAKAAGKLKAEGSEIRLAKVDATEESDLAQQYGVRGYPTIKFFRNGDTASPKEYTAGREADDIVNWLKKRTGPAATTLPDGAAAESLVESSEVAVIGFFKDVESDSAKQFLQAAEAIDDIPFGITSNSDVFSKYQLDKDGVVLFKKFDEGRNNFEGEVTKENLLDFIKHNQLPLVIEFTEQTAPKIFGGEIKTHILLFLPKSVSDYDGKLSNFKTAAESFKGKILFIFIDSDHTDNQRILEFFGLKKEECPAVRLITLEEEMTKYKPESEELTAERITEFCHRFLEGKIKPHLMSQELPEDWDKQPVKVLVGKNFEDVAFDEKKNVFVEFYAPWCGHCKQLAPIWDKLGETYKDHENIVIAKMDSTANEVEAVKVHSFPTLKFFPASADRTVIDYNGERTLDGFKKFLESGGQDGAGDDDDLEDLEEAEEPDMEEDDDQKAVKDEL
ERp5 block – inhibitors of human ERp5 | actives 0.05% (n = 350,000) | ERp5 insulin aggregation, absorbance 650 nm, 90 min | Q15084 | inhibition, % at 9.99 µM;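 active means mean replicate inhibition above about 25%, with every replicate also reaching it, limit read from the data, passing the limit was not always enough; inconclusive means only one of those two criteria met; inactive means neither criterion met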
SIRT5 inh – blocks human SIRT5 desuccinylation of peptide; inhibition, % at 15 µM; Purified SirT5, succinyl-peptide AMC, trypsin-coupled fluorescence; Q9NXA8; AID 652115; actives 1.1% (n = 330,000); in the data active means inhibition above about 15%; inconclusive means no clear call, values can overlap the other calls
FN deposit inh – fibronectin deposition inhibition; actives 0.086% (n = 350,000); AH1F fibroblasts, Alexa488-fibronectin deposition fluorescence, overnight; inhibition, % at 12.6 µM; AID 743247;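 active means mean inhibition across replicates of 30% or more, regardless of how many single replicates reach that level; inconclusive means mean under 30% yet at least half of replicates reach 30%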
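test system = AH1F fibroblasts assembling fluorescent fibronectin matrix | quantity = 10000 AH1F cells per well | buffer or medium = DMEM plus 2% serum, read in PBS | doses = single dose, pinned | incubation = 1 h cell attachment, overnight exposure to compound and label | detection = fluorescence at 485 nm excitation, 525 nm emission | read-out basis = inhibition from reduced deposited-fibronectin fluorescence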
MLL AF4-AF9 inh – MLL-AF4/AF9 protein interaction inhibition. inhibition, % at 10 µM. P42568. AlphaScreen, biotin-AF4 peptide binding to FLAG-AF9. actives 0.47% (n = 350,000);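 active means every replicate reaching a set inhibition limit, whatever the replicate mean, cut at about 25% in these data; inconclusive means mean inhibition reaches that limit but some replicates miss it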
Of the large screens only hits and unclear results are named; the others gave an inactive call; ! = repeats disagree. Sampled rows, rich in hits. Any-hit rate of the full collection: about 1.3%.

CN(C)CCCN(Cc1ccccc1)C(=S)NCc1ccccc1	none
CC(C)C(NC(=O)OCc1ccccc1)C(=O)NC(Cc1ccc(O)cc1)C(=O)O (stereo unspecified)	none (no result: FN deposit inh)
CCN(CC)CCCN(C(=O)c1ccc(Br)cc1)c1nc(-c2ccc(OC)cc2)cs1	MLL AF4-AF9 inh 31
CC(=O)c1ccc(NC(=O)CNC2CCCCC2)cc1	none
C[C@@H]1CN([C@H](C)CO)C(=O)c2cc(NC(=O)CCC(F)(F)F)ccc2O[C@H]1CN(C)Cc1ccc(Oc2ccccc2)cc1	SIRT5 inh 27 (no result: PDI inh)
C[C@H](CO)N1C[C@H](C)[C@H](CN(C)C(=O)NC2CCCC2)Oc2cc(/C=C/c3ccccc3)ccc2S1(=O)=O	SIRT5 inh 16 (no result: PDI inh)
Nc1nnc(SCC(=O)Nc2ccc(Cl)c(C(=O)O)c2)s1	SIRT5 inh 17
CCC(=O)N1C[C@@H]2[C@H](c3ccccc31)[C@H](CO)N2Cc1cc(F)ccc1F	none (no result: PDI inh, FN deposit inh)
C[C@H]1CN([C@@H](C)CO)S(=O)(=O)c2ccc(/C=C/c3ccccc3)cc2O[C@@H]1CN(C)C(=O)NC1CCCC1	SIRT5 inh 32 (no result: PDI inh)
O=C1NC(=S)S/C1=C\C=C\c1ccc([N+](=O)[O-])o1	SIRT5 inh 25.3
C[C@H]1CN([C@@H](C)CO)S(=O)(=O)c2ccc(C#CC3CC3)cc2O[C@@H]1CN(C)Cc1ccc(F)cc1	SIRT5 inh 18.5 (no result: PDI inh)
COc1ccccc1C#Cc1ccc2c(c1)[C@H]1[C@H](CCN1C(=O)c1ccc(F)cc1)[C@@H](CO)N2	SIRT5 inh 18 (no result: PDI inh)
CC1CCN(C(=O)Cn2c(=O)oc3cc(S(=O)(=O)N4CCCCC4)ccc32)CC1	none
Cc1ccc(S(=O)(=O)N2C[C@H]3n4c(=O)ccc(=O)n4C[C@H](OC(=O)NCc4ccco4)[C@@]3(O)C2)cc1	SIRT5 inh 33
NS(=O)(=O)c1ccc(N=Nc2c(O)c(C(=O)O)cc3ccccc23)cc1	none (no result: FN deposit inh)
O=C(c1cccs1)c1coc2ccc(O)c(CN3CCOCC3)c12	SIRT5 inh 29.1 (no result: FN deposit inh, MLL AF4-AF9 inh)
COc1ccc(N(CC(=O)Nc2ccc(S(=O)(=O)N3CCCCC3)cc2)S(C)(=O)=O)cc1OC	none (no result: ERp5 block, SIRT5 inh, FN deposit inh, MLL AF4-AF9 inh)
CSc1ncnc2c1ncn2CCCNCc1ccccn1	none
CC(=O)O[C@H]1CC[C@@]2(C)[C@@H](CC[C@H]3[C@@H]4CC[C@H](C(C)O)[C@@]4(C)CC(=O)[C@@H]32)C1 (stereo partly specified)	SIRT5 inh 23
CCC(=O)N1CC[C@@H]2[C@@H](CO)Nc3ccc(C#Cc4cccnc4)cc3[C@@H]21	SIRT5 inh 19 (no result: PDI inh)
Cc1ccc(-c2cnc3c(c2)C(=O)N([C@@H](C)CO)C[C@H](C)[C@H](CN(C)C)O3)cc1	SIRT5 inh 16.0 (no result: PDI inh)
C[C@@H]1CN([C@@H](C)CO)C(=O)c2cc(NC(=O)Nc3ccc(F)cc3)ccc2O[C@@H](C)CCCCO[C@@H]1CN(C)C(=O)NC1CCCCC1	none (no result: PDI inh)
CC(C(=O)NC(N)=O)N1C(=O)NC(c2ccccc2)(c2ccccc2)C1=O (stereo unspecified)	SIRT5 inh 18.9
COCC#Cc1cnc2c(c1)C(=O)N([C@@H](C)CO)C[C@@H](C)[C@@H](CN(C)C(=O)NC1CCCC1)O2	none (no result: PDI inh)
N#CCSc1nnc(-c2cnccn2)n1Cc1ccccc1	none (no result: ERp5 block, SIRT5 inh, MLL AF4-AF9 inh)
CCN(CC)CCCN(C(=O)c1ccco1)c1nc(-c2ccc(Cl)cc2)cs1	MLL AF4-AF9 inh 26
CCC(=O)NC[C@H]1[C@@H](c2ccc(-c3ccc(F)cc3)cc2)[C@@H](CO)N1C(=O)CC	none (no result: PDI inh)
C=CCNc1ncnc2c1ncn2[C@H]1CN(Cc2cccc3ccccc23)C[C@@H](CO)O1	PDI inh 39 (no result: SIRT5 inh)
Cc1ccc(-c2cnc3c(c2)C(=O)N([C@@H](C)CO)C[C@@H](C)[C@H](CN(C)C)O3)cc1	none (no result: PDI inh)
CCOc1cc(C2NC(=O)NC(C)=C2C(=O)OC(C)CC)cc(Br)c1O (stereo unspecified)	none (no result: ERp5 block, SIRT5 inh, MLL AF4-AF9 inh)
C[C@H](CO)N1C[C@H](C)[C@H](CN(C)Cc2ccc(Oc3ccccc3)cc2)Oc2ccc(NC(=O)Cc3ccccc3)cc2C1=O	SIRT5 inh 43 (no result: PDI inh)
Cc1ccc(S(=O)(=O)Nc2ccc3c(c2)C(=O)N([C@H](C)CO)C[C@H](C)[C@@H](CN(C)S(=O)(=O)c2ccc(F)cc2)OCCCC[C@H](C)O3)cc1	none (no result: PDI inh, FN deposit inh)
CC1=C(C(=O)Nc2ccccc2)C(c2ccncc2)C(C#N)=C(SCC(=O)NC(C)C)N1 (stereo unspecified)	none (no result: ERp5 block, SIRT5 inh, MLL AF4-AF9 inh)
CCCCCCSc1ccc([C@@H]2[C@H]3C(=O)N(CC)C(=O)[C@H]3[C@]3(C(=O)OC)CCCCN23)cc1OC	MLL AF4-AF9 inh 47.5
Cc1ccc(NC(=O)CN2C(=O)S/C(=C\c3ccc(OCC(=O)O)c(Br)c3)C2=O)cc1	SIRT5 inh 17
CCCOc1ccc2c(c1)C(=NN=C(N)N)c1cc(OCCC)ccc1-2	MLL AF4-AF9 inh 32
COC1=CC(=Cc2c(N)n3nc(CC(=O)N4CCCCC4)sc3nc2=O)C=C(OC)C1=O	SIRT5 inh 32
Cc1nc(-c2ccc(NC(=O)c3ccco3)cc2)cs1	none
c1ccc(Nc2nc(N3CCNCC3)nc(N3CCOCC3)n2)cc1	none (no result: ERp5 block, SIRT5 inh, MLL AF4-AF9 inh)
COc1cccc(CNc2ccc3c(c2)ncn3C(C)C)c1OC	MLL AF4-AF9 inh 48
C[C@H]1CN([C@@H](C)CO)C(=O)c2cc(N(C)C)ccc2O[C@@H]1CN(C)Cc1ccc(-c2ccccc2)cc1	MLL AF4-AF9 inh 40 (no result: PDI inh, FN deposit inh)
CCCCCCSc1ccc([C@@H]2[C@@H]3C(=O)N(C)C(=O)[C@@H]3[C@]3(C(=O)OC)CCCCN23)cc1OC	none
COc1ccc(CCN2C(=O)CC(NCc3ccc4c(c3)OCO4)C2=O)cc1OC (stereo unspecified)	none (no result: ERp5 block, SIRT5 inh, FN deposit inh, MLL AF4-AF9 inh)
CNc1ccccc1C(C)(C)c1cc(-c2ccc(F)cc2)no1	none (no result: ERp5 block, SIRT5 inh, MLL AF4-AF9 inh)
O=C(Nc1cccc(Cl)c1Cl)c1csc([C@@H]2O[C@H](CO)[C@H](O)[C@H](O)[C@H]2O)n1	none
CCOC1=C/C(=C/c2c(N)n3nc(CC(=O)N4CCCC4)sc3nc2=O)C=CC1=O	none
Cn1cnc2c(NCc3ccco3)ncnc21	SIRT5 inh 30.4 (no result: PDI inh, FN deposit inh)
Cc1ccc(S(=O)(=O)N(C)C[C@@H]2OCCCC[C@H](C)Oc3ccc(NS(=O)(=O)c4ccccc4)cc3C(=O)N([C@H](C)CO)C[C@@H]2C)cc1	SIRT5 inh 21 (no result: PDI inh)
CCOC(=O)C1(Cc2ccccc2)CCCN(C2CCN(C(C)=O)CC2)C1 (stereo unspecified)	SIRT5 inh 23
COc1cccc(C(=O)Oc2ccc(/C=N/NC(=O)c3ccncc3)cc2OC)c1	SIRT5 inh 21
O=C(C[n+]1ccccc1)N/N=C/c1ccc(F)cc1	SIRT5 inh 112.3 (no result: FN deposit inh)
O=C1C=C(/C=C/c2ccccc2)C[C@@H](c2ccc(F)cc2)C1	none
C[C@H](CO)N1C[C@H](C)[C@H](CN(C)C(=O)Nc2cccc(F)c2)Oc2cc(/C=C/c3ccccc3)ccc2S1(=O)=O	none (no result: PDI inh, FN deposit inh)
COc1cccc(CN(C)C(=O)c2ccc(S(=O)(=O)Nc3cccc(C)c3C)cc2)c1OC	SIRT5 inh 17
COc1ccccc1C#Cc1ccc2c(c1)[C@H]1[C@H](CCN1C(=O)c1ccccc1)[C@H](CO)N2	none (no result: PDI inh)
